IC50, Activity and CC50 data for 15 molecules are collected here from ChEMBL document CHEMBL2057093, “New oxirane derivatives of 1,4-naphthoquinones and their evaluation against T. cruzi epimastigote forms” (Bioorg Med Chem, 2012).

Some results are limits rather than exact numbers.

Series [1] concerns Trypanosoma cruzi. As to the kind of experiment: Antitrypanosomal activity against Trypanosoma cruzi Y epimastigotes after 72 hrs by Neubauer counter-based microscopic analysis. In kind it is functional, organism-based. In a few lines:
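T. cruzi Y epimastigotes (10^6 cells/mL) grown in BHI medium with 10% fetal bovine serum at 28 °C and exposed to compounds from 5 mM DMSO stocks for 72 h. Parasites counted directly in a Neubauer chamber by light microscopy. Untreated and 1% DMSO (v/v) cultures served as negative controls. IC50 (50% growth inhibition) computed by Probit analysis.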

Series [2] concerns Trypanosoma cruzi. Kind of series: Antitrypanosomal activity against Trypanosoma cruzi Y epimastigotes assessed as cell death at 50 uM after 72 hrs by propidium iodide staining-based flow cytometric analysis. In kind it is functional. The essentials:
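T. cruzi Y epimastigotes at 5 × 10^5 cells/mL exposed to compound at 50 µM for 72 h. Cells then centrifuged (1500 g), washed in PBS and stained with 30 µg/mL propidium iodide for 15 min. Flow cytometry acquired 10,000 events in the epimastigote gate, and PI-positive cells were counted as dead. Mean and SD from at least two independent experiments in duplicate.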

Series [3] can be described thus: Cytotoxicity against african green monkey Vero cells after 72 hrs by spectrophotometric analysis. In kind it is cell-based. The settings on record: chlorocebus sabaeus. The essentials:
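VERO kidney fibroblasts kept in DMEM with 5% fetal bovine serum and HEPES. Seeded at 10^5 cells/well and allowed to adhere 24 h at 37 °C, then exposed to compounds for 72 h. Cells were PBS-washed, fixed in 0.2% formaldehyde, stained 1 h with 0.2% Coomassie Brilliant Blue R-250, and eluted with 1% SDS. Absorbance read at 595 nm. CC50 by Probit from triplicate runs.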

On to `CC1(C)CCC23CC2(O1)C(=O)c1ccccc1C3=O` (stereo not given), for which the IC50 in the series on Trypanosoma cruzi [1] amounted to 60.9 µM. Further, the Activity with Trypanosoma cruzi [2] was 3.1%. The same molecule had a CC50 at 72 h in series [3] of 66 µM.
As to `CC1(C)CCC2=C(O1)C(=O)C1=C(CCCC1)C2=O`, in the series with Trypanosoma cruzi [1], the IC50 was determined as 16.3 µM. The Activity in the series on Trypanosoma cruzi [2] was found to be 84.2%. The midpoint of cytotoxicity in series [3], the CC50 at 72 h, lay at 11.7 µM.
For `CC1(C)CCC2=C(O1)C1(CO1)C1=C(CCCC1)C2=O` (stereo not given) the same measures were 16.4 µM, 17.9% and 58.1 µM.
Turning to `COC1=CC(=O)c2ccccc2C12CO2` (stereo not given), the IC50 in the series with Trypanosoma cruzi [1] was 1.13 µM. The Activity in the series on Trypanosoma cruzi [2] came to 74.2%. For the same molecule, the midpoint of cytotoxicity in series [3], the CC50 at 72 h, lay at 44 µM.
For `C=CCOC1=CC(=O)c2ccccc2C1=O`, the midpoint of inhibition with Trypanosoma cruzi [1], the IC50, lay at 0.02 µM. Besides, the Activity with Trypanosoma cruzi [2] turned out to be 86.3%. Further, the CC50 at 72 h in series [3] is below 1 µM.
Turning to `C=CCOC1=CC(=O)c2ccccc2C12CO2` (stereo not given), the IC50 in the series with Trypanosoma cruzi [1] was determined as 0.2 µM. Moreover, the Activity in the series on Trypanosoma cruzi [2] worked out at 84.5%. Further, the CC50 at 72 h in series [3] is below 1 µM.
In turn, `O=C1C(Cl)=C(Cl)C2(CO2)c2ccccc21` (stereo not given) displayed an IC50 in the series on Trypanosoma cruzi [1] of 9.48 µM. In the series on Trypanosoma cruzi [2], the Activity is 84.7%. In series [3], this molecule had a CC50 at 72 h of 19 µM.
Regarding `CC1(C)CCC2=C(O1)C1(CO1)c1ccccc1C2=O` (stereo not given), the IC50 with Trypanosoma cruzi [1] turned out to be 0.05 µM. The Activity with Trypanosoma cruzi [2] was 85.6%. In series [3], this molecule returned a CC50 at 72 h above 50 µM.
Molecule `CC1(C)CC2=C(O1)C1(CO1)c1ccccc1C2=O` (stereo not given) displayed an IC50 in the series with Trypanosoma cruzi [1] of 19.3 µM. For the same molecule, in the series with Trypanosoma cruzi [2], the Activity is recorded as 88.5%. The molecule also gave a CC50 at 72 h in series [3] of 19 µM.
`CC1(C)CC2=C(O1)C(=O)c1ccccc1C2=O` displayed an IC50 with Trypanosoma cruzi [1] of 8.8 µM. Further, the Activity with Trypanosoma cruzi [2] is recorded as 91.4%. Also, the CC50 at 72 h in series [3] was found to be 2.7 µM.
For the molecule `COC1=CC(=O)c2ccccc2C1=O` [2-Methoxy-1,4-naphthoquinone], the IC50 in the series on Trypanosoma cruzi [1] was determined as 3.19 µM. For the same molecule, the Activity in the series with Trypanosoma cruzi [2] is reported as 82.3%. Half-maximal cytotoxicity in series [3] (CC50 at 72 h) was put at 13 µM.
`CC1(C)CCC2=C(O1)C(=O)c1ccccc1C2=O` [ALPHA-LAPACHONE] displayed an IC50 in the series on Trypanosoma cruzi [1] of 3.19 µM. For the same molecule, in the series on Trypanosoma cruzi [2], the Activity came out at 82.7%. This molecule showed a CC50 at 72 h in series [3] of 1.2 µM.
In the same order, the values of `O=C(Cn1ccnc1[N+](=O)[O-])NCc1ccccc1` [BENZNIDAZOLE] are 11.5 µM, 26.8% and 48 µM.
For `O=C1C(Cl)=C(Cl)C(=O)c2ccccc21` [Dichlon] the same measures were 0.09 µM, 84.3% and 6.3 µM.
For the molecule `CC1(C)CCC2=C(O1)c1ccccc1C(=O)C2=O` [LAPACHONE], in the series on Trypanosoma cruzi [1], the IC50 was below 3.1 µM. Further, the Activity in the series on Trypanosoma cruzi [2] was determined as 91.3%. For the same molecule, the half-maximal cytotoxic concentration (CC50) at 72 h in series [3] was below 3.1 µM.

As usually defined, the IC50 is the concentration that gives 50% inhibition. The CC50 is the concentration that lowers cell viability or growth by half.
